Results from ChEMBL document CHEMBL1153964, “Tricyclic HIV integrase inhibitors V. SAR studies on the benzyl moiety” (Bioorg Med Chem Lett, 2009).
pEC50, pIC50: −log10 of the molar value.

Assays:
[1] = Inhibition of HIV integrase strand transfer activity; design: species or system Human immunodeficiency virus
Summary of the method: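 Strand transfer was run with biotinylated donor DNA bound to streptavidin-coated plates and DIG-tagged target DNA. Values are means of at least two experiments.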

[2] = system: Human immunodeficiency virus 1; experiment: Antiviral activity against HIV1 3B infected in human MT2 cells after 5 days by chemiluminescence in presence of fetal bovine serum; type: functional, organism-based; settings: Human immunodeficiency virus 1, 3B, MT2, 120 h
Summary of the method: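 HIV-1 IIIB infected MT-2 cells at m.o.i. 0.01 for 3 h, then ~1.5 × 10⁴ cells per well were added to 9 fivefold serial drug dilutions in triplicate in medium with 10% FBS. Plates ran 5 days at 37 °C. CellTiter-Glo was added with 10 min room-temperature lysis, and chemiluminescence was read. Values are means of at least two experiments.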

[3] = system: Human immunodeficiency virus 1; experiment: Antiviral activity against HIV1 3B infected in human MT2 cells after 5 days by chemiluminescence in presence of human serum albumin; type: functional, organism-based; settings: Human immunodeficiency virus 1, 3B, MT2, 120 h
Summary of the method: (§1)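 Same MT-2/HIV-1 IIIB 5-day CellTiter-Glo chemiluminescence assay in 10% FBS, with physiological HSA (35 mg/ml) and α1-AGP (1.5 mg/ml) added. Shift fold is EC50 with these serum proteins divided by EC50 in 10% FBS alone.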

[4] = system: Human immunodeficiency virus 1; experiment: Ratio of EC50 for HIV1 3B in presence of human serum proteins to EC50 for HIV1 3B in presence of fetal bovine serum; type: functional; summary of the method: as §1
[5] = Oral bioavailability in rat; type: ADME, organism-based; settings: in vivo
Summary of the method: (§2)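 Rats and dogs received compound as free parent in solution (EtOH, PG, PEG400 and citric acid), at pH 3.3 for iv and pH 2.2 for oral dosing. Half-life and total body clearance come from the iv groups. Oral F (%) is from po versus iv AUC. Values are means of three animals per study.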

[6] = Half life in iv dosed rat; type: ADME, organism-based; settings: in vivo; summary of the method: as §2
[7] = Clearance in iv dosed rat; type: ADME, organism-based; settings: in vivo; summary of the method: as §2
[8] = Oral bioavailability in dog; type: ADME, organism-based, Canis lupus familiaris; settings: in vivo; summary of the method: as §2
[9] = Half life in iv dosed dog; type: ADME, organism-based, Canis lupus familiaris; settings: in vivo; summary of the method: as §2
[10] = Clearance in iv dosed dog; type: ADME, organism-based, Canis lupus familiaris; settings: in vivo; summary of the method: as §2

**Q.** With CN(c1c2c(c(O)c3ncccc13)C(=O)N(Cc1cccc(Cl)c1F)C2)S(C)(=O)=O as the molecule, how does the pIC50 [1] read?
**A.** 7.21

**Q.** And the pEC50 [2]?
**A.** 8.22

**Q.** What about the pEC50 [3] of the same molecule?
**A.** 7.74

**Q.** What about the “Ratio EC50” value [4] of the same molecule?
**A.** 3

**Q.** With CN(c1c2c(c(O)c3ncccc13)C(=O)N(Cc1ccccc1)C2)S(C)(=O)=O as the molecule, how does the pIC50 [1] read?
**A.** 6.92

**Q.** And the pEC50 [2]?
**A.** 7.46

**Q.** With CN(c1c2c(c(O)c3ncccc13)C(=O)N(Cc1cc(Cl)c(F)cc1F)C2)S(C)(=O)=O as the molecule, how does the pIC50 [1] read?
**A.** 7.41

**Q.** What about the pEC50 [2] of the same molecule?
**A.** 8.22

**Q.** And the pEC50 [3]?
**A.** 7.77

**Q.** What about the “Ratio EC50” value [4] of the same molecule?
**A.** 2.8

**Q.** What about the bioavailability [5] of the same molecule?
**A.** 9%

**Q.** What about the half-life [6] of the same molecule?
**A.** 1.38 h

**Q.** What about the clearance [7] of the same molecule?
**A.** 4.83 mL/min/kg

**Q.** And the bioavailability [8]?
**A.** 79%

**Q.** What about the half-life [9] of the same molecule?
**A.** 16 h

**Q.** What about the clearance [10] of the same molecule?
**A.** 0.333 mL/min/kg

**Q.** What does the source list for CNC(=O)c1cc(F)ccc1CN1Cc2c(c(O)c3ncccc3c2N(C)S(C)(=O)=O)C1=O?
**A.** pIC50 [1]: 7.13; pEC50 [2]: 7.49; pEC50 [3]: 7.05; Ratio EC50 [4]: 2.8

**Q.** Which results are given for CC(=O)Nc1cc(F)ccc1CN1Cc2c(c(O)c3ncccc3c2N(C)S(C)(=O)=O)C1=O?
**A.** pIC50 [1]: 8.30; pEC50 [2]: 7.28

**Q.** What does the source list for CN(c1c2c(c(O)c3ncccc13)C(=O)N(Cc1ccc(F)c(Cl)c1F)C2)S(C)(=O)=O?
**A.** pIC50 [1]: 6.87; pEC50 [2]: 8.30; pEC50 [3]: 7.74; Ratio EC50 [4]: 3.6

**Q.** Which results are given for CN(c1c2c(c(O)c3ncccc13)C(=O)N(Cc1ccc(F)cc1)C2)S(C)(=O)=O?
**A.** pIC50 [1]: 7.55; pEC50 [2]: 8.77; pEC50 [3]: 7.94; Ratio EC50 [4]: 6.7; bioavailability [5]: 15%; half-life [6]: 1.1 h; clearance [7]: 4.67 mL/min/kg; bioavailability [8]: 45%; half-life [9]: 7 h; clearance [10]: 6.67 mL/min/kg

**Q.** What does the source list for CN(c1c2c(c(O)c3ncccc13)C(=O)N(Cc1ccc(F)c(Cl)c1)C2)S(C)(=O)=O?
**A.** pIC50 [1]: 7.28; pEC50 [2]: 8.46; pEC50 [3]: 7.92; Ratio EC50 [4]: 3.4; bioavailability [5]: 7%; half-life [6]: 1.36 h; clearance [7]: 3.83 mL/min/kg; bioavailability [8]: 41%; half-life [9]: 7.13 h; clearance [10]: 2.5 mL/min/kg

**Q.** With Cc1nnc(C(=O)NC(C)(C)c2nc(C(=O)NCc3ccc(F)cc3)c(O)c(=O)n2C)o1 [RALTEGRAVIR] as the molecule, how does the pIC50 [1] read?
**A.** 7.40

**Q.** And the pEC50 [2]?
**A.** 8.40

**Q.** And the pEC50 [3]?
**A.** 7.70
